Assay results gathered from unrelated publications.
CYP2E1: Cytochrome P450 2E1 (CYP2E1, Homo sapiens, UniProt P05181)

CN(C)C(=O)CN1C(=O)Cc2c([nH]c3ccc(Br)cc23)-c2ccc(Cl)cc21
CC50 (J774; cell growth or viability, WST-1; 24 h): ≥ 100 µM

O=c1[nH]c2cc(-c3ccccc3)sc2c(=O)n1O
viability (HFF; cell growth or viability, MTS; 10 µM, 7 days): 85%

CN(C(=O)n1cnc(-c2ccc[n+]([O-])c2)c1)C1CCCCC1
Cmax (male cynomolgus monkey, plasma; oral, 0.1 mg/kg): 37.1 ng/mL

CC1COc2ccccc2N1C(=O)C(Cl)Cl (stereo not shown)
microsomal CLint (metabolic stability; male monkey, liver microsomes; 5 µM, pH 7.4): 900 µL/min/mg

Cc1csc2c(=O)n(O)c(=O)[nH]c12
viability (HFF; cell growth or viability, MTS; 10 µM, 7 days): 122%

C[C@@H](c1ccc2nccn2c1)n1nnc2ncc(-c3cnn(C)c3)nc21
IC50 (CYP2E1; enzyme activity, inhibitor; human, liver microsomes; pH 7.4): 100 µM

Nc1ccc(C=Cc2ccc([125I])cc2)cc1
tracer uptake (Swiss mouse, brain; intravenous, 5 µCi, 2 h): 1.12 %ID/g

O=c1[nH]c2cc(-c3ccc(F)cc3)sc2c(=O)n1O
viability (HFF; cell growth or viability, MTS; 10 µM, 7 days): 61%

O=C(CN1C(=O)Cc2c([nH]c3ccc(Br)cc23)-c2ccc(Cl)cc21)N1CCOCC1
CC50 (J774; cell growth or viability, WST-1; 24 h): ≤ 10 µM

Nn1nnc2ccccc21
IC50 (CYP2E1; enzyme activity, inhibitor, HPLC): 37.7 µM

O=c1[nH]c2scc(-c3ccccc3)c2c(=O)n1O
viability (HFF; cell growth or viability, MTS; 10 µM, 7 days): 90%

CCN(CC)C(=O)[C@@]1(c2ccccc2)C[C@H]1CN
Cmax (male cynomolgus monkey, plasma; oral, 30 mg/kg): 5020 ng/mL

CC(C)(C)NC(=O)CN1C(=O)Cc2c([nH]c3ccc(Br)cc23)-c2ccc(Cl)cc21
CC50 (J774; cell growth or viability, WST-1; 24 h): ≥ 100 µM

Cn1ccc(COc2cnc(C(N)=O)cc2-c2ccc(O[11CH3])cc2F)n1
tracer uptake (male mouse, pancreas; intravenous, 2.5 MBq, 1 h): 5.87 %ID/g

O=c1[nH]c2sc(-c3ccc(F)cc3)cc2c(=O)n1O
viability (HFF; cell growth or viability, MTS; 10 µM, 7 days): 112%

O=C(CCCCCCC(=O)Nc1ccc(CC[18F])cc1)NO
tracer uptake (male nude mouse, stomach; intravenous, 1 h, tumour-bearing): 1.5 %ID/g
